# Calls of active or inactive are those of the source. The rule behind the calls is not given here.
# How the values were obtained:
# [1] = Antioxidant activity assessed as ABTS radical cation scavenging activity by measuring trolox equivalents at 10 uL after 1 min; format: functional
# Method in brief: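 ABTS radical cation made from 2 mM aqueous ABTS plus 0.17 mM potassium persulfate in 20 mM phosphate buffer pH 7.4, kept 12–16 h dark at rt. Diluted with ethanol to A734 0.70, then mixed with 10 μL compound from 10 mM stock. Absorbance read at rt 1 min after mixing. Trolox as standard.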
# [2] = Antioxidant activity assessed as hydroxyl radical scavenging activity at 0.1 mM measured after 30 mins; format: functional
# Method in brief: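 Hydroxyl radicals from Fe3+/ascorbic acid: EDTA 0.1 mM, Fe3+ 167 μM, DMSO 33 mM, compound 0.1 mM and ascorbic acid 10 mM in 50 mM phosphate buffer pH 7.4. Incubated 37 °C for 30 min, stopped with 17% w/v TCA. Read-out is inhibition of formaldehyde formation, given as % scavenging. Trolox as reference.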
# Lipoxygenase = Lipoxygenase (Glycine max, UniProt Q39829); test: Inhibition of soybean lipoxygenase using sodium linoleate as substrate by UV-based analysis
# Method in brief: (§1)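 Soybean lipoxygenase (enzyme 1/9 ×10⁻⁴ w/v in saline) incubated at rt with 0.1 mM sodium linoleate and compound in DMSO, at several concentrations from 1 to 100 µM diluted from 10 mM stock. Conversion to 13-hydroperoxylinoleic acid recorded at 234 nm; IC50 derived. NDGA as reference inhibitor.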
# [3] = Antioxidant activity assessed as DPPH free radical scavenging activity at 0.1 mM measured after 20 to 60 mins; format: functional
# Method in brief: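 DPPH 0.1 mM in absolute ethanol with compound at 0.1 mM final (from DMSO). Absorbance at 517 nm recorded after 20 and 60 min at rt. NDGA as standard.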
# [4] = Antioxidant activity assessed as superoxide anion scavenging activity at 0.1 mM pH 7.4 after 10 mins by NBT assay; format: functional
# Method in brief: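 Superoxide generated by xanthine/xanthine oxidase (0.07 U/mL) in 0.1 M phosphate buffer pH 7.4 containing NBT and compound at 0.1 mM final. After 10 min at rt, absorbance read at 560 nm. Caffeic acid as standard.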
# Primary neuron [5] = test: Neuroprotective activity against oxygen-glucose deprivation-induced cell death in Sprague-Dawley rat primary neuronal cells assessed as cell viability at 0.3 to 100 uM treated at onset of recovery period and measured at 24 hrs of recovery by MTT assay relative to control; format: functional, cell-based
# Method in brief: (§2)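 Rat cortical neurons from E16–17 Sprague-Dawley embryos, used at 6–7 days in serum-free medium. OGD: glucose-free medium bubbled with 95% N2/5% CO2, <0.1% O2, 6.5% CO2, 37 °C, 4 h. Compound added at start of 24 h normoxic recovery. Viability by MTT (0.2 mg/mL, 1.5 h), lysis with HCl/SDS, read at 595/690 nm, relative to 100% control. Four to eight culture batches, each in quadruplicate.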
# [6] = Antioxidant activity assessed as inhibition of linoleic acid peroxidation activity at 10 uL; format: functional; set-up: scale not given: the % may be the effect or the level left
# Method in brief: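 AAPH-initiated peroxidation of sodium linoleate dispersion (16 mM, 10 μL) in 0.05 M phosphate buffer pH 7.4 at 37 °C under air. Initiator was 50 μL of 40 mM AAPH, with 10 μL compound added. Conjugated diene hydroperoxide followed at 234 nm. Trolox as reference.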
# [7] = Antiinflammatory activity assessed as NO release at 100 uM after 60 mins in presence of L-cysteine by Griess reagent-based relative to control; format: functional
# Method in brief: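 NO-release test: compound at 100 μM final (from DMSO) in 50 mM phosphate buffer pH 7.4 containing 1 mM L-cysteine, 60 min at 37 °C. Reaction mixture then treated with Griess reagent, left 10 min at rt, absorbance read at 540 nm. Sodium nitroprusside as standard. Mean of three to four determinations.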
# Primary neuron [8] = test: Neuroprotective activity against oxygen-glucose deprivation-induced cell death in Sprague-Dawley rat primary neuronal cells assessed as cell viability at 1 to 100 uM treated at onset of recovery period and measured at 24 hrs of recovery by MTT assay relative to control; format: functional, cell-based; method in brief: as §2
# Rattus norvegicus = test: Antiinflammatory activity in Fisher 344 rat model of carrageenan-induced edema assessed as inhibition of carrageenan-induced paw edema at 0.01 mmol/kg, ip dosed simultaneously with carrageenan injection relative to control; format: functional; conditions: Fisher 344, ip
# Method in brief: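 Fisher 344 rats (150–200 g), both sexes. Edema was induced by intradermal injection of 0.1 mL 2% carrageenan in water into the right hind paw. Compound was suspended in water with a few drops of Tween 80. Rats were euthanized 3.5 h later. The injected-minus-uninjected paw weight difference was compared with water or Tween-water controls as % inhibition. Mean of two experiments, n = 6 each.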
# Primary neuron [9] = test: Neuroprotective activity against oxygen-glucose deprivation-induced cell death in Sprague-Dawley rat primary neuronal cells assessed as cell viability at 1 to 250 uM treated at onset of recovery period and measured at 24 hrs of recovery by MTT assay relative to control; format: functional, cell-based; method in brief: as §2
# [10] = target: Lipoxygenase (Glycine max) (UniProt Q39829); test: Inhibition of soybean lipoxygenase at 1 to 100 uM using sodium linoleate as substrate by UV-based analysis relative to control; method in brief: as §1
# Primary neuron [11] = test: Neuroprotective activity against oxygen-glucose deprivation-induced cell death in Sprague-Dawley rat primary neuronal cells assessed as cell viability at 1 to 10 uM treated at onset of recovery period and measured at 24 hrs of recovery by MTT assay relative to control; format: functional, cell-based; method in brief: as §2
# [12] = Neuroprotective activity against oxygen-glucose deprivation-induced cell death in Sprague-Dawley rat primary neuronal cells assessed as cell viability at 250 uM treated at onset of recovery period and measured at 24 hrs of recovery by MTT assay relative to control; format: functional; conditions: Primary neuron, read-out: Activity; method in brief: as §2
# [13] = Neuroprotective activity against oxygen-glucose deprivation-induced cell death in Sprague-Dawley rat primary neuronal cells assessed as cell viability at 100 uM treated at onset of recovery period and measured at 24 hrs of recovery by MTT assay relative to control; format: functional; conditions: Primary neuron, read-out: Activity; method in brief: as §2
# Primary neuron [14] = test: Neuroprotective activity against oxygen-glucose deprivation-induced cell death in Sprague-Dawley rat primary neuronal cells assessed as cell viability at 0.5 to 10 uM treated at onset of recovery period and measured at 24 hrs of recovery by MTT assay relative to control; format: functional, cell-based; method in brief: as §2
# [15] = Neuroprotective activity against oxygen-glucose deprivation-induced cell death in Sprague-Dawley rat primary neuronal cells assessed as cell viability at 10 uM treated at onset of recovery period and measured at 24 hrs of recovery by MTT assay relative to control; format: functional; conditions: Primary neuron, read-out: Activity; method in brief: as §2
# [16] = Neuroprotective activity against oxygen-glucose deprivation-induced cell death in Sprague-Dawley rat primary neuronal cells assessed as cell viability at 50 uM treated at onset of recovery period and measured at 24 hrs of recovery by MTT assay relative to control; format: functional; conditions: Primary neuron, read-out: Activity; method in brief: as §2
# Primary neuron [17] = test: Neuroprotective activity against oxygen-glucose deprivation-induced cell death in Sprague-Dawley rat primary neuronal cells assessed as cell viability at 0.5 to 250 uM treated at onset of recovery period and measured at 24 hrs of recovery by MTT assay relative to control; format: functional, cell-based; method in brief: as §2
compound,measurement,setting,value
COc1ccc2nc(Cl)c(/C=[N+](\[O-])Cc3ccccc3)cc2c1,Activity,[1],inactive
same,Activity,[2],65%
same,IC50,Lipoxygenase,100 µM
same,Activity,[3],3%
same,Activity,[4],18%
same,Activity,Primary neuron [5],inactive
same,Activity,[6],100%
same,Activity,[7],12.5%
COc1ccc(OC)c2nc(Cl)c(/C=[N+](\[O-])Cc3ccccc3)cc12,Activity,Primary neuron [8],inactive
COc1ccc2c(c1)c(CC(=O)O)c(C)n2C(=O)c1ccc(Cl)cc1 [INDOMETHACIN],inhibition in vivo at 10 µmol/kg,Rattus norvegicus,47%
COc1ccc2nc(Cl)c(/C=[N+](/C)[O-])cc2c1,Activity,[1],inactive
same,Activity,[2],100%
same,Activity,Primary neuron [9],inactive
same,inhibition,[10],26%
same,Activity,[3],inactive
same,Activity,[4],29%
same,Activity,[6],100%
same,Activity,[7],11%
Cc1ccc2nc(Cl)c(/C=N/N)cc2c1,Activity,Primary neuron [9],inactive
Cc1ccc2nc(Cl)c(/C=N/NCc3ccccc3)cc2c1,Activity,Primary neuron [9],inactive
O=C(O)/C=C/c1ccc(O)c(O)c1,Activity,[4],15%
CNc1nc2ccc(C)cc2cc1/C=[N+](\[O-])Cc1ccccc1,Activity,Primary neuron [11],inactive
CC(C)(C)/[N+]([O-])=C/c1cc2ccccc2nc1O,Activity,[1],6%
same,Activity,[2],99%
same,IC50,Lipoxygenase,36.5 µM
same,Activity,[3],inactive
same,Activity,[4],23%
same,viability at 250 µM,[12],55%
same,Activity,[6],100%
same,viability at 100 µM,[13],48.8%
[O-]/[N+](=C\c1cc2cc(Cl)ccc2nc1Cl)Cc1ccccc1,Activity,Primary neuron [9],inactive
COc1nc2ccccc2cc1/C=[N+](\[O-])Cc1ccccc1,Activity,Primary neuron [8],inactive
Cc1ccc2nc(Cl)c(/C=N/OCc3ccccc3)cc2c1,Activity,Primary neuron [14],inactive
COc1nc2ccc(C)cc2cc1/C=[N+](\[O-])Cc1ccccc1,Activity,Primary neuron [8],inactive
CC(Cc1ccc(O)c(O)c1)C(C)Cc1ccc(O)c(O)c1 (stereo unspecified) [NORDIHYDROGUAIARETIC ACID],Activity,[3],93%
Cc1ccc2nc(O)c(/C=[N+](\[O-])Cc3ccccc3)cc2c1,Activity,Primary neuron [9],Active
Cc1ccc2nc(O)c(/C=[N+](\[O-])C(C)(C)C)cc2c1,Activity,Primary neuron [9],Active
Cc1ccc2nc(Cl)c(/C=[N+](\[O-])Cc3ccccc3)cc2c1,viability at 10 µM,[15],55.4%
same,viability at 50 µM,[16],56.8%
CC(C)(C)/[N+]([O-])=C/c1cc2ccccc2n2nnnc12,Activity,Primary neuron [8],inactive
Cc1ccc2nc(N(C)C)c(/C=[N+](\[O-])Cc3ccccc3)cc2c1,Activity,Primary neuron [9],Active
Cc1ccc2nc(Cl)c(/C=[N+](\[O-])c3ccccc3)cc2c1,Activity,Primary neuron [9],inactive
[O-]/[N+](=C\c1cc2cc(O)ccc2nc1Cl)Cc1ccccc1,Activity,Primary neuron [9],inactive
Cc1ccc2nc(Cl)c(/C=N/O)cc2c1,Activity,Primary neuron [17],inactive
CC(C)(C)/[N+]([O-])=C/c1cc2ccccc2nc1Cl,Activity,[1],inactive
same,Activity,[2],97%
same,IC50,Lipoxygenase,32.5 µM
same,Activity,[3],7%
same,Activity,[4],16%
same,Activity,Primary neuron [8],inactive
same,Activity,[6],inactive
same,Activity,[7],7.5%
COc1ccc2cc(/C=[N+](\[O-])Cc3ccccc3)c(Cl)nc2c1,Activity,Primary neuron [8],inactive
Cc1c(C)c2c(c(C)c1O)CCC(C)(C(=O)O)O2 (stereo unspecified),Activity,[1],91%
same,Activity,[2],73%
same,Activity,[6],88%
Cc1ccc2ncc(/C=[N+](\[O-])Cc3ccccc3)cc2c1,Activity,Primary neuron [9],Active
COc1ccc2nc(Cl)c(C=O)cc2c1,Activity,Primary neuron [8],inactive
Cc1ccc2nc(Cl)c(/C=N/Cc3ccccc3)cc2c1,Activity,Primary neuron [17],inactive
[O-]/[N+](=C\c1cc2ccccc2nc1Cl)Cc1ccccc1,Activity,Primary neuron [8],inactive
Cc1ccc2nc(Cl)c(/C=N/C(C)(C)C)cc2c1,Activity,Primary neuron [9],inactive

# Reference: ChEMBL document CHEMBL4422671, “New Quinolylnitrones for Stroke Therapy: Antioxidant and Neuroprotective ( Z)- N- tert-Butyl-1-(2-chloro-6-methoxyquinolin-3-yl)methanimine Oxide as a New Lead-Compound for Ischemic Stroke Treatment” (J Med Chem, 2019)
